These results are taken from ChEMBL document CHEMBL4011648, “Adamantyl Antiestrogens with Novel Side Chains Reveal a Spectrum of Activities in Suppressing Estrogen Receptor Mediated Activities in Breast Cancer Cells” (J Med Chem, 2017).

What is called pIC50 is −log10 of the IC50, conventionally taken in molar units. One may read the pKi as the negative decadic logarithm of the Ki, by convention in mol/L. Low readings indicate a large Ki, high ones a small Ki.

The subject of experiment [1] is MCF7. The experiment in a line: Antiproliferative activity against ER-positive human MCF7 cells after 6 days by WST-1 assay. It counts as functional, cell-based. To be noted: MCF7, 144 h. In a few lines:
(§1)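 MCF-7 cells (ATCC), 6-day compound exposure; viability by WST-1 absorbance at 450 nm, expressed relative to vehicle-treated controls. Run in triplicate; 3 μM single-concentration screen values are averages of two to three independent experiments. Dose-response curves give IC50.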

Experiment [2] deals with T1, Estrogen receptor (Homo sapiens, UniProt P03372).
T1 sequence (P03372 whole entry): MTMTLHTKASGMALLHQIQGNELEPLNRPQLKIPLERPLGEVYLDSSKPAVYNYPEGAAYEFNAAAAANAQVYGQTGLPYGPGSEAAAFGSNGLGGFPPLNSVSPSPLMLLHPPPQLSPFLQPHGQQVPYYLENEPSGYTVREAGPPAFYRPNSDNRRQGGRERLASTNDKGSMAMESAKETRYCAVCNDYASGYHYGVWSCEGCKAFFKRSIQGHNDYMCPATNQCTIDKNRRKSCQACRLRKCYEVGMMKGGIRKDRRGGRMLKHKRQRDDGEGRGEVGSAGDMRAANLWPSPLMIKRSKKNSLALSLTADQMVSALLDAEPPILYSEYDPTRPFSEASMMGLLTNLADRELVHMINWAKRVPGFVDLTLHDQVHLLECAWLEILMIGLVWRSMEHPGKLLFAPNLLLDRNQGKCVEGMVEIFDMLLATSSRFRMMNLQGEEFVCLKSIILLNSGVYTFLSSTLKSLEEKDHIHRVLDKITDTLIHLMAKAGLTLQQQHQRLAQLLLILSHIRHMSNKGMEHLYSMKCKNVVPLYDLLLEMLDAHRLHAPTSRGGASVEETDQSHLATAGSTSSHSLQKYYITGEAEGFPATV
The experiment in a line: Downregulation of ERalpha in human MCF-7 cells assessed as reduction of estradiol-induced PgR mRNA levels after 24 hrs by RT-PCR method. The class given is cell-based. A digest of the protocol:
(§2)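 MCF-7 cells in full medium (5% FBS) with 3 × 10−10 M E2, treated 24 h across a concentration range; TRIzol RNA, reverse transcription, SYBR green qPCR for GREB1, PgR or pS2 normalized to 36B4, fold change versus vehicle; mean ± SD of at least two independent experiments in triplicate.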

Experiment [3] addresses T2, Estrogen receptor (Homo sapiens) (UniProt P03372).
T2 sequence (whole entry): T1 sequence (P03372 whole entry)
As to the kind of experiment: Downregulation of human ERalpha in human MCF-7 cells at 3 x 10^-8 M after 24 hrs by Western blot method. It counts as cell-based. A digest of the protocol:
(§3)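 MCF-7 cells treated 24 h at 3 × 10−10, 3 × 10−8 or 3 × 10−6 M; whole-cell extracts with protease/phosphatase inhibitors, 10% SDS-PAGE, nitrocellulose, probed with anti-ERα F10 and β-actin; ERα given as percent of vehicle.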

The test system of experiment [4] is MCF7. The experiment in a line: Antiproliferative activity against ER-positive human MCF7 cells at 3 uM after 6 days by WST-1 assay. It counts as functional. A digest of the protocol: as §1
The target in experiment [5] is T1, Estrogen receptor. The experiment in a line: Downregulation of ERalpha in human MCF-7 cells assessed as reduction of estradiol-induced pS2 mRNA levels after 24 hrs by RT-PCR method. The class given is cell-based. In a few lines:
as §2

The target in experiment [6] is T2, Estrogen receptor (Homo sapiens). The experiment in a line: Displacement of [3H]estradiol from full-length human ERalpha receptor by scintillation counting relative to estradiol.
The next experiment deals with MDA-MB-231. The experiment in a line: Antiproliferative activity against ERalpha-negative human MDA-MB-231 cells at 3 uM after 6 days by WST-1 assay. The class given is functional, cell-based. In a few lines: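 ERα-negative MDA-MB-231 breast cancer cells screened for proliferation with compound at 3 μM; WST-1 read-out at 450 nm after 6 days, relative to vehicle.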
A general note: Formazan colour is commonly taken as a measure of viable cells.

Experiment [7] deals with T2, Estrogen receptor (Homo sapiens). As to the kind of experiment: Downregulation of human ERalpha in human MCF-7 cells at 3 x 10^-6 M after 24 hrs by Western blot method. It counts as cell-based. In a few lines: as §3
For orientation: In western blotting, separated proteins are transferred to a membrane and probed.

For experiment [8], the target named is T1, Estrogen receptor. The experiment in a line: Downregulation of ERalpha in human MCF-7 cells assessed as reduction of estradiol-induced GREB1 mRNA levels after 24 hrs by RT-PCR method. It counts as cell-based. A digest of the protocol:
as §2

For experiment [9], the target named is T1, Estrogen receptor. As to the kind of experiment: Downregulation of human ERalpha in human MCF-7 cells after 24 hrs by in-cell Western immunoassay method. It counts as cell-based. In a few lines: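 MCF-7 cells at 3000 cells/well treated 24 h (3 μM screen or dose-response); formaldehyde-fixed, Triton-permeabilized, stained with rabbit HC-20 anti-ERα overnight at 4 °C, IR secondary plus Cell Tag 700 normalization; in-cell Western imaging, ERα relative to vehicle, average of at least three independent experiments.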

Experiment [10] addresses T2, Estrogen receptor (Homo sapiens). As to the kind of experiment: Downregulation of human ERalpha in human MCF-7 cells at 3 x 10^-10 M after 24 hrs by Western blot method. The class given is cell-based. In a few lines: as §3
Experiment [11] has the same target. The experiment in a line: Downregulation of ER-alpha levels in ER-positive human MCF-7 cells at 3 uM after 24 hrs by in-cell Western assay.
In experiment [12] the target is T1, Estrogen receptor. The experiment in a line: Displacement of [3H]estradiol from full-length human ERalpha receptor by scintillation counting.

pIC50, pKi: −log10 of the molar value. Activity calls are given as the source filed them. No cut-off for these calls is given here.

Turning to `O=C(/C=C/c1ccc(C(=C2C3CC4CC(C3)CC2C4)c2ccc(O)cc2)cc1)NCCCO`, the pIC50 was 8.72 in the experiment with MCF7 [1]; 7.30 at Estrogen receptor [2]; 7.30 on Estrogen receptor [5]; 7.30 at Estrogen receptor [8]; 9.28 at Estrogen receptor [9]. The outcome in experiment [3], in experiment [7] and in experiment [10] was Active. This molecule displayed an Activity in the experiment on MCF7 [4] of 30%. Also, the RBA in [6] was 47%. Also, in the experiment on MDA-MB-231, the result was inactive.

In the case of `O=C(O)/C=C/c1ccc(C(=C2C3CC4CC(C3)CC2C4)c2ccc(O)cc2)cc1`, the pIC50 was 7.51 with MCF7 [1]; 6.30 on Estrogen receptor [2]; 6.30 at Estrogen receptor [5]; 6.30 on Estrogen receptor [8]; 7.77 against Estrogen receptor [9]. The result (in experiment [11]; in experiment [3]; in the experiment with MCF7 [4]; in experiment [7]; in [10]) was Active. The negative logarithm of the Ki (pKi) at Estrogen receptor [12] is 9.40. Also, the RBA in [6] was 51%. Also, the result in the experiment with MDA-MB-231 was inactive.
